We go through three molecules from ChEMBL document CHEMBL1141138, “A novel immunostimulator, N-[alpha-O-benzyl-N-(acetylmuramyl)-L-alanyl-D-isoglutaminyl]-N6-trans-(m-nitrocinnamoyl)-L-lysine, and its adjuvancy on the hepatitis B surface antigen” (J Med Chem, 2005).

Several values for one entry are separate records, joined by “and”; a condition that tells them apart may be missing. Identical values can stand only once.

Data set [1] in a line: In vivo toxicity (500 mg/kg) is assessed as mass index in mice thymus cells. The class given is organism-based. The note with it: mouse.
Data set [2] in a line: In vivo toxicity (100 mg/kg) is assessed as increase in mass index of mice spleen cells relative to control (56.4+/-11.5). The note with it: mouse. Type of data set: organism-based.
Data set [3] in a line: In vivo toxicity (100 mg/kg) is assessed as increase in mass index of mice thymus cells relative to control (44.1+/-5.13). The class given is organism-based. The note with it: mouse.
Data set [4] can be described thus: In vivo toxicity (500 mg/kg) is assessed as increase in mass index of mice spleen cells relative to control (56.4+/-11.5). Type of data set: organism-based. Conditions: mouse.
A short description of data set [5]: In vivo toxicity (100 mg/kg) is assessed as mass index in mice spleen cells. The note with it: mouse. Type of data set: organism-based.
Data set [6] is described as follows: In vivo toxicity (100 mg/kg) is assessed as mass index in mice thymus cells. The note with it: mouse. Type of data set: organism-based.
Data set [7] can be described thus: In vivo toxicity (500 mg/kg) is assessed as mass index in mice spleen cells. The class given is organism-based. The note with it: mouse.
Data set [8] deals with P388. The data set can be described thus: Increased inhibitory ratio against P388 mice tumor cells compared to control. The class given is functional, Mus musculus. The procedure, abridged: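 Thioglycollate-elicited peritoneal macrophages from C57BL/6J mice (harvested 3 days after ip TG) were coincubated with P388 leukemia cells and compound for 72 h. P388 with compound alone served as the toxicity control. Surviving tumor cells were read by MTT at 570 nm, reference 630 nm. The inhibitory ratio was taken versus control.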

The nature of data set [9]: Effect of compound (10e-6 mol/L) on secretion of Interleukin-2 treated with bone marrow-derived dendritic cells in absence of lipopolysaccharide. The class given is functional, Mus musculus. The essentials: (§1)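 BMDCs came from BALB/c bone marrow adherent cells grown with IL-4 and GM-CSF (10 ng/mL each); half the medium was renewed every other day. On day 5 cells were preincubated with compound for 30 min, then held ±LPS (1.0 μg/mL) for 48 h. Supernatant IL-2 and IL-12 (pg/mL) were measured by sandwich ELISA. Detection limits were 15.0 and 7.8 pg/mL.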

Data set [10] is described as follows: Effect of compound (10e-7 mol/L) on secretion of Interleukin-2 treated with bone marrow-derived dendritic cells in absence of lipopolysaccharide. The class given is functional, Mus musculus. The essentials: as §1
The nature of data set [11]: Effect of compound (10e-8 mol/L) on secretion of Interleukin-2 treated with bone marrow-derived dendritic cells in absence of lipopolysaccharide. The class given is functional, Mus musculus. The essentials:
as §1

The nature of data set [12]: Effect of compound (10e-6 mol/L) on secretion of Interleukin-12 treated with bone marrow-derived dendritic cells in absence of lipopolysaccharide. The class given is functional, Mus musculus. The procedure, abridged:
as §1

A short description of data set [13]: Effect of compound (10e-6 mol/L) on secretion of Interleukin-2 treated with bone marrow-derived dendritic cells in presence of lipopolysaccharide. The class given is functional, Mus musculus. The procedure, abridged: as §1
Data set [14] can be described thus: Effect of compound (10e-7 mol/L) on secretion of Interleukin-12 treated with bone marrow-derived dendritic cells in absence of lipopolysaccharide. Type of data set: functional, Mus musculus. The essentials:
as §1

A short description of data set [15]: Effect of compound (10e-7 mol/L) on secretion of Interleukin-2 treated with bone marrow-derived dendritic cells in presence of lipopolysaccharide. The class given is functional, Mus musculus. The procedure, abridged: as §1
Data set [16] can be described thus: Effect of compound (10e-8 mol/L) on secretion of Interleukin-12 treated with bone marrow-derived dendritic cells in absence of lipopolysaccharide. Type of data set: functional, Mus musculus. The essentials: as §1
Data set [17] can be described thus: Effect of compound (10e-8 mol/L) on secretion of Interleukin-2 treated with bone marrow-derived dendritic cells in presence of lipopolysaccharide. The class given is functional, Mus musculus. The essentials:
as §1

Data set [18] is described as follows: Effect of compound (10e-9 mol/L) on secretion of Interleukin-2 treated with bone marrow-derived dendritic cells in presence of lipopolysaccharide. The class given is functional, Mus musculus. The procedure, abridged:
as §1

A short description of data set [19]: Effect of compound (10e-6 mol/L) on secretion of Interleukin-12 treated with bone marrow-derived dendritic cells in presence of lipopolysaccharide. The class given is functional, Mus musculus. The procedure, abridged:
as §1

Data set [20] in a line: Effect of compound (10e-7 mol/L) on secretion of Interleukin-12 treated with bone marrow-derived dendritic cells in presence of lipopolysaccharide. Type of data set: functional, Mus musculus. The essentials:
as §1

Data set [21] can be described thus: Effect of compound (10e-8 mol/L) on secretion of Interleukin-12 treated with bone marrow-derived dendritic cells in presence of lipopolysaccharide. The class given is functional, Mus musculus. The essentials:
as §1

Data set [22] can be described thus: Effect of compound (10e-9 mol/L) on secretion of Interleukin-12 treated with bone marrow-derived dendritic cells in presence of lipopolysaccharide. Type of data set: functional, Mus musculus. The essentials: as §1
In data set [23] the test system is P815. The data set is described as follows: In vitro stimulatory effect on specific release of allogenic CTL cytotoxicity on P815 cells mediated by BMDC in presence of LPS. The class given is functional, Mus musculus. The essentials: (§2)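 BALB/c (H-2d) BMDCs were pretreated with compound ±LPS for 24 h, then cocultured in quadruplicate with C57BL/6J (H-2b) splenocytes. Effectors harvested on day 6 were set to 5 × 10^5 cells and incubated with 1 × 10^4 P815 (H-2d) targets for 5 h. LDH release was read at OD450. Specific release = (E−S)/(M−S)×100; maximum release used 1% Triton X-100.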

In data set [24] the test system is Mus musculus. The data set can be described thus: Effect (10 mg/kg/day*7 days, i.v.) on cyclophosphamide (CY, i.p.) treated mice (immunosuppressed animal model) assessed by CD4+/CD8+ ratio in peripheral blood mononuclear cells. Type of data set: functional. The essentials:
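Male C57BL/6J mice given cyclophosphamide 30 (mg/kg)/day ip for 5 consecutive days, then randomized and dosed iv for 7 consecutive days. PBMCs collected on day 8; ratio of CD3+CD4+ to CD3+CD8+ T cells measured by flow cytometry (CD4-FITC, PE anti-CD8 staining). n = 3.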

The test system of data set [25] is Mus musculus. The data set can be described thus: Effect (0.5 mg/kg/day*7 days, i.v.) on cyclophosphamide (CY, i.p.) treated mice (immunosuppressed animal model) assessed by CD4+/CD8+ ratio in peripheral blood mononuclear cells. Type of data set: functional.
Data set [26] relates to Mus musculus. The data set is described as follows: Effect (2.0 mg/kg/day*7 days, i.v.) on cyclophosphamide (CY, i.p.) treated mice (immunosuppressed animal model) assessed by CD4+/CD8+ ratio in peripheral blood mononuclear cells. The class given is functional.
In data set [27] the test system is P815. The data set can be described thus: In vitro stimulatory effect on increased rate of allogenic CTL cytotoxicity on P815 cells mediated by BMDC in presence of LPS. The class given is functional, Mus musculus. The procedure, abridged: as §2
The species named for data set [28] is Mus musculus. The data set can be described thus: Effect of compound (10e-6 mol/L) on rate of proliferation of murine splenocytes in absence of concanavalin A compared to control. The class given is functional. The essentials:
(§3)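 Normal murine splenocytes were exposed to compound with or without concanavalin A (2 μg/mL) for 72 h. Proliferation was read by MTT as OD570. Increased rate (%) was taken versus the matching control without or with ConA. Mean ± SD.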

Data set [29] is filed under the species Mus musculus. The data set is described as follows: Effect of compound (10e-7 mol/L) on rate of proliferation of murine splenocytes in absence of concanavalin A compared to control. Type of data set: functional. The procedure, abridged:
as §3

For data set [30], the species on record is Mus musculus. The data set is described as follows: Effect of compound (10e-8 mol/L) on rate of proliferation of murine splenocytes in absence of concanavalin A compared to control. Type of data set: functional. The procedure, abridged:
as §3

The species entered for data set [31] is Mus musculus. The data set can be described thus: Effect of compound (10e-9 mol/L) on rate of proliferation of murine splenocytes in absence of concanavalin A compared to control. The class given is functional. The essentials:
as §3

Data set [32] is filed under the species Mus musculus. The data set is described as follows: Effect of compound (10e-6 mol/L) on rate of proliferation of murine splenocytes in presence of concanavalin A compared to control. The class given is functional. The procedure, abridged: as §3
The species entered for data set [33] is Mus musculus. The data set can be described thus: Effect of compound (10e-7 mol/L) on rate of proliferation of murine splenocytes in presence of concanavalin A compared to control. The class given is functional. The procedure, abridged:
as §3

Data set [34] is filed under the species Mus musculus. The data set can be described thus: Effect of compound (10e-8 mol/L) on rate of proliferation of murine splenocytes in presence of concanavalin A compared to control. The class given is functional. The procedure, abridged:
as §3

The species entered for data set [35] is Mus musculus. The data set can be described thus: Effect of compound (10e-9 mol/L) on rate of proliferation of murine splenocytes in presence of concanavalin A compared to control. The class given is functional. The essentials: as §3
Data set [36] relates to P815. The data set can be described thus: In vitro stimulatory effect on specific release of allogenic CTL cytotoxicity on P815 cells mediated by BMDC in absence of LPS. The class given is functional, Mus musculus. The essentials:
as §2

Data set [37] has as its system P815. The data set can be described thus: In vitro stimulatory effect on increased rate of allogenic CTL cytotoxicity on P815 cells mediated by BMDC in absence of LPS. The class given is functional, Mus musculus. The procedure, abridged:
as §2

On to `CC(=O)N[C@H]1[C@@H](OCc2ccccc2)O[C@H](CO)[C@@H](O)[C@@H]1O[C@H](C)C(=O)N[C@@H](C)C(=O)N[C@H](CCC(=O)N[C@@H](CCCCNC(=O)/C=C/c1cccc([N+](=O)[O-])c1)C(N)=O)C(N)=O`, for which the Mass index in [1] was 43.5 mg/10g body weight; in data set [2], 6%; in data set [3] it was -1.4% and -2.8%; in data set [4] it was 53%; in data set [5], 59.9 mg/10g body weight; in data set [6] it was 42.8 mg/10g body weight. The Mass index in data set [7] was determined as 86.1 mg/10g body weight. Besides, the IR in data set [8] worked out at 71%. Also, the Activity in [9] turned out to be 103 pg/mL; in [10] it was 76 pg/mL; in [11], 60 pg/mL; in data set [12], 918 pg/mL; in [13], 132 pg/mL; in data set [14] it was 786 pg/mL. For the same molecule, the Activity was 117 pg/mL in data set [15]; 725 pg/mL in data set [16]; 107 pg/mL in [17]; 94.8 pg/mL in data set [18]; 988 pg/mL in data set [19]; 838 pg/mL in data set [20]. The results for the Activity in data set [21] and in data set [22] were 819 pg/mL and 800 pg/mL, respectively. Also, in data set [23], the Release was 35.7% and 31.3% and 28.5% and 23.8%. Besides, the Ratio in [24] is 4.47; in data set [25], 3.18; in [26] it was 4.14. Besides, the Increase in data set [27] is 82% and 49% and 28%; in data set [28] it was 191%; in [29] it was 75%; in data set [30], 27.3%; in data set [31] it was 5.41%; in data set [32], 82%. Also, the Increase is recorded as 38% in [33], 15% in data set [34] and 7.8% in data set [35].
On to `O=P1(N(CCCl)CCCl)NCCCO1` (stereo not drawn) [CYCLOPHOSPHAMIDE ANHYDROUS], for which, in data set [24], the Ratio is 2.4.
`CCCCCCCCCCCCCCCCCC(=O)NCCCC[C@H](NC(=O)CC[C@@H](NC(=O)[C@H](C)NC(=O)[C@@H](C)O[C@H]1[C@H](O)[C@@H](CO)OC(O)[C@@H]1NC(C)=O)C(N)=O)C(=O)O` (stereo partly drawn) [ROMURTIDE]: in data set [8], the IR turned out to be 45%. Also, the Release in data set [36] is 31.7%; in data set [23], 30.7%. For the same molecule, the Increase came to 187% in [37], 45% in [27], 122% in data set [28] and 67% in data set [32].
